Measurements as given in ChEMBL document CHEMBL1137766, “Synthesis and biological evaluation of 3,4,6-triaryl-2-pyranones as a potential new class of anti-breast cancer agents” (Bioorg Med Chem, 2009).
The source made the active and inactive calls. No cut-off for these calls is given here.

Test system: Vero
Test: Cytotoxicity against african green monkey Vero cells after 48 hrs by MTT assay
Format: cell-based
Settings: chlorocebus sabaeus

SMILES	Activity
O=c1oc(-c2ccccc2)cc(-c2ccccc2)c1-c1ccc(O)cc1	Non-toxic
O=c1oc(-c2ccccc2)cc(-c2ccc(OCCN3CCCCC3)cc2)c1-c1ccccc1	Toxic
COc1ccc(-c2cc(-c3ccccc3)oc(=O)c2-c2ccc(OCCN3CCCCC3)cc2)cc1	Toxic
O=c1oc(-c2ccc(O)cc2)cc(-c2ccccc2)c1-c1ccccc1	Toxic
COc1ccc(-c2cc(-c3ccccc3)c(-c3ccc(O)cc3)c(=O)o2)cc1	Non-toxic
O=c1oc(-c2ccccc2)cc(-c2ccc(O)cc2)c1-c1ccc(O)cc1	Non-toxic
O=c1oc(-c2ccc(OCCN3CCCC3)cc2)cc(-c2ccccc2)c1-c1ccccc1	Toxic
O=c1oc(-c2ccc(O)cc2)cc(-c2ccc(O)cc2)c1-c1ccccc1	Non-toxic

Test system: MDA-MB-231
Test: Antiproliferative activity against human estrogen receptor deficient MDA-MB-231 cells after 48 hrs by MTT assay
Format: functional, cell-based
Settings: MDA-MB-231, 48 h
Outline: (§1)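 MTT reduction: 1 × 10⁴ cells/well seeded in DMEM with 10% FBS, incubated 24 h at 37 °C in CO₂. Compounds diluted in culture medium and applied for 48 h. MTT (5 mg/mL stock) added for 4 h, formazan dissolved in DMSO, absorbance read at 540 nm. IC50 taken from growth inhibition. Vehicle control 0.001% DMSO.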

SMILES	IC50 [µM]
O=c1oc(-c2ccccc2)cc(-c2ccccc2)c1-c1ccc(O)cc1	38
O=c1oc(-c2ccccc2)cc(-c2ccc(OCCN3CCCCC3)cc2)c1-c1ccccc1	11
COc1ccc(-c2cc(-c3ccccc3)oc(=O)c2-c2ccc(OCCN3CCCCC3)cc2)cc1	12
O=c1oc(-c2ccc(O)cc2)cc(-c2ccccc2)c1-c1ccccc1	13
COc1ccc(-c2cc(-c3ccccc3)c(-c3ccc(O)cc3)c(=O)o2)cc1	17
O=c1oc(-c2ccccc2)cc(-c2ccc(O)cc2)c1-c1ccc(O)cc1	27
O=c1oc(-c2ccc(OCCN3CCCC3)cc2)cc(-c2ccccc2)c1-c1ccccc1	34
O=c1oc(-c2ccc(O)cc2)cc(-c2ccc(O)cc2)c1-c1ccccc1	26

Test system: MDA-MB-231
Test: Induction of apoptosis in human MDA-MB-231 cells assessed as caspase induction at 20 uM after 24 hrs by fluorescence assay
Format: functional, cell-based
Settings: not given

SMILES	Activity
COc1ccc(-c2cc(-c3ccccc3)c(-c3ccc(O)cc3)c(=O)o2)cc1	inactive
O=c1oc(-c2ccccc2)cc(-c2ccc(O)cc2)c1-c1ccc(O)cc1	inactive
O=c1oc(-c2ccc(O)cc2)cc(-c2ccc(O)cc2)c1-c1ccccc1	inactive

Test system: MDA-MB-231
Test: Induction of apoptosis in human MDA-MB-231 cells assessed as DNA fragmentation at 10 uM after 24 hrs by ELISA
Format: functional, cell-based
Settings: not given
Outline: (§2)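 BrdU-labelled cells incubated with compound for 24 h. Cells lysed 30 min at rt and spun at 250g for 10 min. Supernatant captured on adsorbed anti-DNA antibody, fixed by microwave 5 min, then probed 90 min with peroxidase anti-BrdU; OD read at 370 nm. Kit positive and negative controls used. Duplicates from two independent experiments.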

SMILES	Activity
O=c1oc(-c2ccc(O)cc2)cc(-c2ccc(O)cc2)c1-c1ccccc1	Active

Test system: MCF7
Test: Induction of apoptosis in human MCF7 cells assessed as caspase induction at 20 uM after 24 hrs by fluorescence assay
Format: functional, cell-based
Settings: not given
Outline: (§3)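 Caspase kit covering caspases 2, 3, 6, 7, 8, 9 and 10. MCF-7 cells serum-deprived 4 h, then treated with compound for 24 h at various concentrations. DEVD-rhodamine-110 substrate added; released rhodamine-110 fluorescence read at 560 nm. Camptothecin-treated U937 cells served as positive control. Duplicates from two independent experiments.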

SMILES	Activity
COc1ccc(-c2cc(-c3ccccc3)c(-c3ccc(O)cc3)c(=O)o2)cc1	Active
O=c1oc(-c2ccccc2)cc(-c2ccc(O)cc2)c1-c1ccc(O)cc1	Active
O=c1oc(-c2ccc(O)cc2)cc(-c2ccc(O)cc2)c1-c1ccccc1	Active

Test system: MCF7
Test: Induction of apoptosis in human MCF7 cells assessed as DNA fragmentation at 20 uM after 24 hrs by ELISA
Format: functional, cell-based
Settings: not given
Outline: as §2

SMILES	Activity
O=c1oc(-c2ccccc2)cc(-c2ccccc2)c1-c1ccc(O)cc1	inactive
COc1ccc(-c2cc(-c3ccccc3)c(-c3ccc(O)cc3)c(=O)o2)cc1	inactive
O=c1oc(-c2ccccc2)cc(-c2ccc(O)cc2)c1-c1ccc(O)cc1	Active
O=c1oc(-c2ccc(O)cc2)cc(-c2ccc(O)cc2)c1-c1ccccc1	Active

Target: T1, Estrogen receptor (Homo sapiens) (UniProt P03372)
T1 sequence (whole entry): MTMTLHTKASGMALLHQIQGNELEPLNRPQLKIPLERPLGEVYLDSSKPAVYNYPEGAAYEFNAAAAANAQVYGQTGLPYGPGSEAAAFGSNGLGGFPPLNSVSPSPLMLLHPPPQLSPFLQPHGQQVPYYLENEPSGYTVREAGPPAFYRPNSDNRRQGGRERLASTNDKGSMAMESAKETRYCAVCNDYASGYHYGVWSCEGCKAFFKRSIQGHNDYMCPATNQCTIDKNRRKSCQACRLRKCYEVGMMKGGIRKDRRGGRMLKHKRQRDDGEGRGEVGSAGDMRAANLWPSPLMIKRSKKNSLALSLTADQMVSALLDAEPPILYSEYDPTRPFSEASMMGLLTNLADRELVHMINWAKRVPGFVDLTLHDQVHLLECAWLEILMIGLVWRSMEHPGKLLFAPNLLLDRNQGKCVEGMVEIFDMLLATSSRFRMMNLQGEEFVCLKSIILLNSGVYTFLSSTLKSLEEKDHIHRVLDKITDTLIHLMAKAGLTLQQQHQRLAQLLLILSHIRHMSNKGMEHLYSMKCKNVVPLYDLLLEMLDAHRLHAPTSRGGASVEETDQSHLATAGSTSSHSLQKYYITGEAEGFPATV
Test: Transactivation of ERalpha expressed in african green monkey COS7 cells at 5 uM after 24 hrs by luciferase reporter gene assay
Format: cell-based
Settings: COS-7
Outline: (§4)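 Cos-7 cells, 40,000 per well, seeded 24 h before co-transfection with 200 ng pGL3-Gal4Tk-Luc reporter plus ERα or ERβ expression plasmid and pRL-CMV. Compounds given, then cells harvested 24 h post-transfection for dual-luciferase assay. Firefly signal normalised to Renilla and GFP, expressed as fold over VP-16 control. Mean ± SD of three independent experiments.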

SMILES	Activity
O=c1oc(-c2ccccc2)cc(-c2ccccc2)c1-c1ccc(O)cc1	inactive
COc1ccc(-c2cc(-c3ccccc3)c(-c3ccc(O)cc3)c(=O)o2)cc1	inactive
O=c1oc(-c2ccccc2)cc(-c2ccc(O)cc2)c1-c1ccc(O)cc1	inactive
O=c1oc(-c2ccc(O)cc2)cc(-c2ccc(O)cc2)c1-c1ccccc1	inactive

Target: Estrogen receptor beta (Homo sapiens) (UniProt Q92731)
Test: Transactivation of ERbeta expressed in african green monkey COS7 cells at 5 uM after 24 hrs by luciferase reporter gene assay
Format: cell-based
Settings: COS-7
Outline: as §4

Chain of Estrogen receptor beta (Homo sapiens) (Q92731 whole entry): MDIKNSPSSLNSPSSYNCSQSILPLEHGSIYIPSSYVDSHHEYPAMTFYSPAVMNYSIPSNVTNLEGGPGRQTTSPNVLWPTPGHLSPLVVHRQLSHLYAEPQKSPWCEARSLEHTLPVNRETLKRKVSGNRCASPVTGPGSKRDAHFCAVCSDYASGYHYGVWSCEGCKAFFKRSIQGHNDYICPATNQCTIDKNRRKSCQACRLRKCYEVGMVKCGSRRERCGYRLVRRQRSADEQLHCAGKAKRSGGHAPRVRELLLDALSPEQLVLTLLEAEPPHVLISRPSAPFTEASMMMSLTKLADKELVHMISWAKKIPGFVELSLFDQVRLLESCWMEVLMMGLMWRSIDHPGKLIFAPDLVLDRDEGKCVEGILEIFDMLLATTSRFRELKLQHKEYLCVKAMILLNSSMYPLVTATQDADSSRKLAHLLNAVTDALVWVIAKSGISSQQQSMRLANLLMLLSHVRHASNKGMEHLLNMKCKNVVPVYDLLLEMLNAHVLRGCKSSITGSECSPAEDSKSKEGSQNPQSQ

SMILES	Activity
O=c1oc(-c2ccccc2)cc(-c2ccccc2)c1-c1ccc(O)cc1	inactive
COc1ccc(-c2cc(-c3ccccc3)c(-c3ccc(O)cc3)c(=O)o2)cc1	inactive
O=c1oc(-c2ccccc2)cc(-c2ccc(O)cc2)c1-c1ccc(O)cc1	inactive
O=c1oc(-c2ccc(O)cc2)cc(-c2ccc(O)cc2)c1-c1ccccc1	inactive

Test system: MDA-MB-231
Test: Induction of apoptosis in human MDA-MB-231 cells assessed as morphological changes at 10 uM after 18 hrs using Hoechst 33342 staining by fluorescent microscopy
Format: functional, cell-based
Settings: not given
Outline: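 10,000 cells seeded on 18-mm coverslips and grown 24 h. Medium replaced, then cells treated with 10 µM compound for 18 h. Stained with Hoechst 33342 0.5 µg/ml in 4% paraformaldehyde for 30 min at 37 °C. Random fields imaged by fluorescence microscopy; viable versus apoptotic cells judged qualitatively by fluorescence and nuclear fragmentation.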

SMILES	Activity
O=c1oc(-c2ccccc2)cc(-c2ccccc2)c1-c1ccc(O)cc1	Active
COc1ccc(-c2cc(-c3ccccc3)c(-c3ccc(O)cc3)c(=O)o2)cc1	Active
O=c1oc(-c2ccccc2)cc(-c2ccc(O)cc2)c1-c1ccc(O)cc1	Active
O=c1oc(-c2ccc(O)cc2)cc(-c2ccc(O)cc2)c1-c1ccccc1	Active

Test system: not listed separately
Test: Cytotoxicity against osteoblasts after 48 hrs by MTT assay
Format: cell-based
Settings: osteoblast

SMILES	Activity
O=c1oc(-c2ccccc2)cc(-c2ccccc2)c1-c1ccc(O)cc1	Non-toxic
O=c1oc(-c2ccccc2)cc(-c2ccc(OCCN3CCCCC3)cc2)c1-c1ccccc1	Toxic
COc1ccc(-c2cc(-c3ccccc3)oc(=O)c2-c2ccc(OCCN3CCCCC3)cc2)cc1	Toxic
O=c1oc(-c2ccc(O)cc2)cc(-c2ccccc2)c1-c1ccccc1	Toxic
COc1ccc(-c2cc(-c3ccccc3)c(-c3ccc(O)cc3)c(=O)o2)cc1	Non-toxic
O=c1oc(-c2ccccc2)cc(-c2ccc(O)cc2)c1-c1ccc(O)cc1	Non-toxic
O=c1oc(-c2ccc(OCCN3CCCC3)cc2)cc(-c2ccccc2)c1-c1ccccc1	Toxic
O=c1oc(-c2ccc(O)cc2)cc(-c2ccc(O)cc2)c1-c1ccccc1	Non-toxic

Test system: MCF7
Test: Induction of apoptosis in human MCF7 cells assessed as DNA fragmentation at 10 uM after 24 hrs by ELISA
Format: functional, cell-based
Settings: not given
Outline: as §2

SMILES	Activity
O=c1oc(-c2ccccc2)cc(-c2ccccc2)c1-c1ccc(O)cc1	inactive
COc1ccc(-c2cc(-c3ccccc3)c(-c3ccc(O)cc3)c(=O)o2)cc1	inactive
O=c1oc(-c2ccccc2)cc(-c2ccc(O)cc2)c1-c1ccc(O)cc1	Active

Test system: MDA-MB-231
Test: Induction of apoptosis in human MDA-MB-231 cells assessed as caspase induction at 40 uM after 24 hrs by fluorescence assay
Format: functional, cell-based
Settings: not given

SMILES	Activity
COc1ccc(-c2cc(-c3ccccc3)c(-c3ccc(O)cc3)c(=O)o2)cc1	inactive
O=c1oc(-c2ccccc2)cc(-c2ccc(O)cc2)c1-c1ccc(O)cc1	inactive
O=c1oc(-c2ccc(O)cc2)cc(-c2ccc(O)cc2)c1-c1ccccc1	inactive

Test system: MDA-MB-231
Test: Induction of apoptosis in human MDA-MB-231 cells assessed as DNA fragmentation at 20 uM after 24 hrs by ELISA
Format: functional, cell-based
Settings: not given
Outline: as §2

SMILES	Activity
O=c1oc(-c2ccccc2)cc(-c2ccc(O)cc2)c1-c1ccc(O)cc1	Active
O=c1oc(-c2ccc(O)cc2)cc(-c2ccc(O)cc2)c1-c1ccccc1	Active

Test system: MCF7
Test: Antiproliferative activity against human MCF7 cells expressing estrogen receptor after 48 hrs by MTT assay
Format: functional, cell-based
Settings: MCF7, 48 h
Outline: as §1

SMILES	IC50 [µM]
O=c1oc(-c2ccccc2)cc(-c2ccccc2)c1-c1ccc(O)cc1	25
O=c1oc(-c2ccccc2)cc(-c2ccc(OCCN3CCCCC3)cc2)c1-c1ccccc1	26
COc1ccc(-c2cc(-c3ccccc3)oc(=O)c2-c2ccc(OCCN3CCCCC3)cc2)cc1	16
O=c1oc(-c2ccc(O)cc2)cc(-c2ccccc2)c1-c1ccccc1	21
COc1ccc(-c2cc(-c3ccccc3)c(-c3ccc(O)cc3)c(=O)o2)cc1	14
O=c1oc(-c2ccccc2)cc(-c2ccc(O)cc2)c1-c1ccc(O)cc1	24
O=c1oc(-c2ccc(OCCN3CCCC3)cc2)cc(-c2ccccc2)c1-c1ccccc1	25
O=c1oc(-c2ccc(O)cc2)cc(-c2ccc(O)cc2)c1-c1ccccc1	14

Test system: MCF7
Test: Induction of apoptosis in human MCF7 cells assessed as caspase induction at 40 uM after 24 hrs by fluorescence assay
Format: functional, cell-based
Settings: not given
Outline: as §3

SMILES	Activity
O=c1oc(-c2ccccc2)cc(-c2ccccc2)c1-c1ccc(O)cc1	Active
